Only some compounds are listed: those with a hit (about 2.3% of all), similar ones and a draw of the others.
NPY-Y2 antag = blocks the human neuropeptide Y Y2 receptor; P49146; NPY-Y2 expressing cells, antagonist mode; hit rate 0.99% among 140,000; inhibition, % at 2.7 µM; in the data active = inhibition above about 17%;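 note: 0% = vehicle with agonist challenge and 100% = reference antagonist with challenge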
NPY Y1 blocker = NPY-Y1 (human) receptor antagonism; P25929; HEK293-CNG Y1 cells, membrane potential fluorescence; NPY at EC95, then isoproterenol; inhibition, % at 3.6 µM; hit rate 1% among 200,000; AID 1040;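 active = inhibition above the campaign mean inhibition of all tested compounds plus 3 SD, cut at about 20% in these data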;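 note: 0% = DMSO wells given NPY plus isoproterenol and 100% = isoproterenol alone without NPY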
Target sequence (P25929 whole entry, looked up): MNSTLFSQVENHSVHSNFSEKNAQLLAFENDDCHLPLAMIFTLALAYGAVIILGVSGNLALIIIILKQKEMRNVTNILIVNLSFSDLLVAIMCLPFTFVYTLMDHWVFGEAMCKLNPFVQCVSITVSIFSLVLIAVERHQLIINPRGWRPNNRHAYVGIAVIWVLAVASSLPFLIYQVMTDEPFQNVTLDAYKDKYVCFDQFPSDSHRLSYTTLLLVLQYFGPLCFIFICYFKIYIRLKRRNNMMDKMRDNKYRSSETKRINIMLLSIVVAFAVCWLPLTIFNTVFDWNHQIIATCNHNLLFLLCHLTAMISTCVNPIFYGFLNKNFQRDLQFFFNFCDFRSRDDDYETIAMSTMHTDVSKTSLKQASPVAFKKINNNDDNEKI
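material = HEK293 cells with Y1 receptor plus CNG channel | also added = NPY 25 nM then isoproterenol 1 µM plus Ro 20-1724 25 µM | schedule = dye 3 h, compound 60 min room temperature, stimulation 45 min | measured by = membrane potential fluorescence | benchmarks = high control isoproterenol alone, low control NPY with isoproterenol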
TbHK1 inh = T. brucei hexokinase 1 inhibition; inhibition, % at 10 µM; recombinant TbHK1, G6PDH-coupled NADH A340; hit rate 0.11% among 220,000;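 active = inhibition of 50% or more in the single-dose primary screen; inactive = inhibition below 50%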
NPY-Y1 PAM-ag = potentiates or activates human NPY-Y1 receptor; P25929; NPY-Y1 expressing cells, potentiator/agonist activation; activation, % at 3.6 µM; hit rate 0.37% among 220,000; AID 1304; in the data active = activation above about 33%, passing the limit was not always enough;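 note: cells stimulated with NPY at EC10 then isoproterenol at EC100; 0% = low agonist plus stimulus and 100% = saturating agonist plus stimulus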
m-calpain inh = inhibitors of pig calpain II; purified calpain II, fluorogenic peptide substrate, 30 min; inhibition, % at 16 µM; hit rate 0.37% among 220,000; AID 1236;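 active = inhibition above about 50%, limit read from the data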
NPY2 pot ag = potentiates or activates human NPY-Y2 receptor; P49146; cells expressing NPY-Y2, potentiator/agonist read-out; activation, % at 3.6 µM; hit rate 0.45% among 220,000; in the data active = activation above about 27%;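 note: cells stimulated with NPY near EC25 plus isoproterenol at EC100; 0% = vehicle plus submaximal agonist and 100% = vehicle plus saturating agonist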
* marks the source's active call; other numbers are inactive results; i = inactive; / = no result given.

SMILES | NPY-Y2 antag | NPY Y1 blocker | TbHK1 inh | NPY-Y1 PAM-ag | m-calpain inh | NPY2 pot ag
COc1ccc(C(=O)Nc2ccccc2C(=O)NCc2ccco2)cc1OC | 3 | -2 | 1 | -6 | -1 | 3
O=C(NC1CCCC1)C(c1ccsc1)N(Cc1ccco1)C(=O)Cc1cccs1 (configuration not stated) | 38* | 62* | 3 | -35 | 25 | -32
S=c1nc(-c2ccccc2)n(Cc2cccnc2)c2c1CCCC2 | / | / | -90 | 19 | -7 | -1
Cn1c2c(c(=O)n(C)c1=O)C(C(F)(F)F)(C(F)(F)F)N=C(c1ccccc1Cl)N2 | -1 | -2 | -19 | -5 | -13 | 11
Fc1cccc(Cn2cc(C(=S)N3CCCCC3)c3ccccc32)c1 | 4 | 5 | 8 | 6 | 66* | -13
CC(C)(C)c1csc(Sc2ncccc2[N+](=O)[O-])n1 | / | / | -15 | -1 | 3 | -6
Cc1[nH]c2ccccc2c1C(=O)COC(=O)c1ccc2c(=O)n3c(nc2c1)CCC3 | / | 3 | -4 | -4 | -139 | -12
CC(=O)c1c(N2CCN(c3ccccn3)CC2)nc(=S)n(-c2ccccc2)c1C | / | 0 | -9 | -7 | -2 | 1
COc1ccccc1/C=N/NC(=S)NCc1ccco1 | / | / | -46 | -35 | 60* | -26
CCOC(=O)c1cnc2ccc(OCC)cc2c1N1CCN(c2ccccc2OC)CC1 | 5 | 9 | -26 | -51 | 33 | -13
Cc1ccccc1Nc1c(-c2ccccn2)nc2ccccn12 | / | 6 | -4 | 35* | -19 | 35*
CC(C)(C)C(=O)OCc1cn(-c2ccc(Cl)cc2)nn1 | 5 | 3 | -1 | -4 | -9 | -9
Cc1ccc(-c2ccc([C@H]3[C@@H]4C=CCC[C@@]4(C)C(=O)N3Cc3ccccc3)c(F)c2)cc1 | / | / | -11 | / | 66* | /
Cc1nnc(Sc2cc(NCCO)c([N+](=O)[O-])c3nonc23)s1 | / | 6 | -11 | 5 | 82* | 1
CCOC(=O)c1c(C)[nH]c(C(=O)C(C)Sc2ccc(Cl)cc2)c1C (configuration not stated) | 34* | 84* | 7 | -32 | 36 | -26
O=C(CC1SC(=NCCc2ccccc2)N(/N=C/c2cccs2)C1=O)Nc1ccc(Cl)cc1 (configuration not stated) | -1 | 2 | -19 | -1 | -14 | 7
CCn1nnc(-c2ccccc2NC(=O)c2cccc(-n3cnnn3)c2)n1 | 2 | 8 | 4 | -11 | -62 | -4
CCc1ccc(OCC(=O)N(CC)CC)cc1 | / | 0 | 3 | 11 | -11 | 3
Cc1cc2cc(CNC(=S)NC3CCCCC3)ccc2[nH]1 | / | 3 | 6 | 4 | 87* | 3
CCOC(=O)C1CCCN(Cc2nc(CC3CC3)no2)C1 (configuration not stated) | / | / | -2 | -9 | 16 | 11
CC1CN(c2nnc(NC(=O)c3ccccc3)s2)CC(C)O1 (configuration not stated) | / | -2 | -16 | 13 | 18 | 4
COc1ccc(C2Nc3ccccc3C(=O)N2c2ccc(C)cc2)cc1Cn1nnc2ccccc21 (configuration not stated) | 2 | 14 | 0 | 13 | -188 | 1
CCOCc1cc(=O)[nH]c(SC)n1 | / | / | -6 | -2 | -3 | -7
COc1ccccc1-c1noc(-c2ccccc2C(=O)Nc2ccccc2)n1 | 24* | 23* | 8 | -36 | -1 | -6
COCCNC(=O)C(c1ccccc1)N(Cc1cccs1)C(=O)Cn1nnc2ccccc21 (configuration not stated) | 2 | -5 | -5 | -12 | 11 | -1
SMILES | NPY-Y2 antag | NPY Y1 blocker | TbHK1 inh | NPY-Y1 PAM-ag | m-calpain inh | NPY2 pot ag
CC(C)C1CC(C(F)(F)F)n2nc(C(=O)O)cc2N1 (configuration not stated) | / | 6 | -2 | -3 | -22 | 3
Cc1ccc(NC(=O)c2cc(C(=O)c3cc(Cl)ccc3O)cn(-c3ccc(C)cc3)c2=O)cc1 | 2 | 0 | 3 | -18 | -10 | -2
CCOC(=O)C(C)Sc1nc(-c2ccco2)cc(C(F)(F)F)c1C#N (configuration not stated) | 20* | 34* | -4 | -11 | i | 20
O=C(CN1c2ccccc2Sc2ccccc21)NNC(=O)Nc1ccc(Cl)cc1 | / | / | 14 | 61* | -7 | 57*
O=C(NCc1cccs1)c1cccc(Nc2nc3ccc(Br)cc3[nH]2)c1 | -3 | 0 | 1 | 21 | 55* | -1
C=CCc1ccccc1OCC(O)CN1CCN(c2ccccc2OC)CC1 (configuration not stated) | 4 | -15 | 5 | 112* | 4 | 102*
Cc1cc(SCC(=O)OCC(=O)c2c(N)n(C)c(=O)n(C)c2=O)c(C)cc1Br | / | 9 | 2 | 12 | 3 | -3
CCC(=O)N1CCN(c2ccccc2NC(=O)Cc2ccccc2)CC1 | 16 | 24* | -6 | -17 | 0 | -17
Brc1ccc(Cn2c(-c3ccc(Br)o3)nc3ccccc32)o1 | 29* | 29* | -4 | -21 | 24 | -26
O=C1c2ccccc2C(=O)N1CSc1nnnn1-c1ccccc1 | 0 | -4 | 0 | 3 | -1 | -5
C=CCc1ccccc1OCC(CN1CCCCC1)OC(C)=O (configuration not stated) | 3 | -17 | -1 | 112* | 12 | 104*
CCCCC(=O)OCC(=O)Nc1ccc(C)c(F)c1 | / | -2 | 4 | 2 | 14 | 5
Cn1c(=O)c(C#N)c(-c2ccc(F)cc2)c2cc(C(=O)c3cc(Cl)cc(Cl)c3O)cnc21 | / | / | -9 | 58* | 0 | 92*
COc1ccc(C)cc1S(=O)(=O)Nc1ccc2c(c1)OCO2 | / | -9 | -2 | -9 | -2 | 9
O=C(Nc1ccc(C#Cc2ccccc2)cc1)C1CC1 | -3 | -6 | -1 | 78* | 8 | 38*
COCC(=O)Nc1nnc(Cc2ccc(OC)c(OC)c2)s1 | -2 | 1 | 35 | 0 | -10 | 12
O=C1CCC(=O)N1c1nc2n(n1)C(c1ccccc1)C=C(c1ccc(Br)cc1)N2 (configuration not stated) | 0 | -6 | 23 | 89* | -336 | 7
N#CC1=C(N)Oc2n[nH]c(-c3cccs3)c2C1c1ccsc1 (configuration not stated) | 6 | 28* | 1 | 9 | -50 | -6
O=C(O)CC(C(=O)O)N1C(=O)/C(=C/C=C/c2ccco2)SC1=S (configuration not stated) | / | / | -10 | 12 | 9 | -4
CN(Cc1ccccc1)C(=O)c1oc(=O)c2ccccc2c1-c1ccccc1 | 23* | 31* | 29 | -2 | 13 | -10
O=C(CN1CCN(c2ncc(C(F)(F)F)cc2Cl)CC1)N1CCN(c2ncc(C(F)(F)F)cc2Cl)CC1 | 3 | 7 | -9 | -19 | 19 | 4
COn1c(SCc2cccc(Cl)c2)nc2ccccc2c1=O | 17* | 22* | -1 | -56 | 15 | -5
Cc1ccc2cc(CN(CCN(C)C)C(=S)Nc3ccccc3)c(=O)[nH]c2c1C | / | 11 | -10 | -14 | -20 | 4
